The source of these data is ChEMBL document CHEMBL2029237, “Melanin-concentrating hormone receptor 1 antagonists. Synthesis and structure-activity relationships of novel 3-(aminomethyl)quinolines” (J Med Chem, 2012).

The target in data set [1] is T1, 5-hydroxytryptamine receptor 2C (Homo sapiens, UniProt P28335).
T1 sequence (P28335 whole entry): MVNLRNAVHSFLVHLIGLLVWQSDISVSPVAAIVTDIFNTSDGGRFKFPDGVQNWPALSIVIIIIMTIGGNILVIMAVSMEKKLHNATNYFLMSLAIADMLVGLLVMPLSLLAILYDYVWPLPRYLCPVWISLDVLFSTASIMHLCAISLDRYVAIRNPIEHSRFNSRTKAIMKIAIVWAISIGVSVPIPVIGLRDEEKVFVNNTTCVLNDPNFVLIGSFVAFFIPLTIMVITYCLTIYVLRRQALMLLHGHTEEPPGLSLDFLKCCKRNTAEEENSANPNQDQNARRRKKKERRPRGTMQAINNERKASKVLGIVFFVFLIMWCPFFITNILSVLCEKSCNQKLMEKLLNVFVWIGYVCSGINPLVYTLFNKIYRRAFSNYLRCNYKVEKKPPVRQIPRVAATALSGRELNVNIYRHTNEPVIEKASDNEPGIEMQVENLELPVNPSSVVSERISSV
The experiment in a line: Displacement of [3H]mesulergine from human 5HT2C receptor expressed in CHO cells after 1 hr by scintillation counting. The class given is cell-based. In a few lines:
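Membranes from CHO cells stably expressing human 5-HT2c incubated 1 h at room temperature with [3H]mesulergine and compound at various concentrations. Terminated by GF/C filtration, filter radioactivity counted by scintillation. IC50 from one experiment in duplicate.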

Data set [2] has as its target T2, Melanin-concentrating hormone receptor 1 (Homo sapiens, UniProt Q99705). The experiment in a line: Displacement of [125I]MCH from human MCHR1 expressed in CHO cells after 1 hr by scintillation counting. It is filed as cell-based. In a few lines: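 CHO cell membranes stably expressing human or rat MCHR1 incubated 1 h at room temperature with [125I]MCH(4−19) and compound at various concentrations. Filtration through GF/C glass filters, bound radioactivity counted by scintillation. IC50 from one experiment in duplicate.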

Data set [3] in a line: Solubility of the compound in JP2 solution at 10 mM. It is filed as physicochemical. In a few lines: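 The 10 mM DMSO solution of compound was added to JP2 until opalescence appeared.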
In data set [4] the target is T2, Melanin-concentrating hormone receptor 1. The data set can be described thus: Antagonist activity at human MCHR1 expressed in CHO cells assessed as inhibition of MCH-induced [3H]arachidonic acid release […] by liquid scintillation counting. The class given is functional, cell-based. Conditions: in the assay text read “45 mins” for “16 hrs”. In a few lines: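 Human MCHR1-CHO cells seeded at 50 000/well, cultured 1 day, then loaded with [3H]arachidonic acid (0.2 μCi/well) for 16 h. Washed with DMEM containing 20 mM HEPES pH 7.4 and 0.2% BSA. Compound preincubated 30 min at 37 °C, MCH added, 45 min incubation, medium radioactivity by liquid scintillation.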

Converted amounts (≈) assume the structure as drawn.

T2 sequence (Q99705 whole entry): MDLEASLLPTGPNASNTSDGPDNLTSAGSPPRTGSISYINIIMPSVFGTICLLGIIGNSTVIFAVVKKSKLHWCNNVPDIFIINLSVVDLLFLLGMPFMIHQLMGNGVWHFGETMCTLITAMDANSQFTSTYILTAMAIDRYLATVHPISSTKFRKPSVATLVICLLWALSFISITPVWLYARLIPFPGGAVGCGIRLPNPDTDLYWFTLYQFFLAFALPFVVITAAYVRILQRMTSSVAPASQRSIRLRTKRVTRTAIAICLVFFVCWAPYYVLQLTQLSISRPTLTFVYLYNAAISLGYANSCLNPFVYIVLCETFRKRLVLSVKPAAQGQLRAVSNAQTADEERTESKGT

`Cc1ccc(-c2ccc(C(=O)Nc3ccc4cc(CN5CCCC5)cnc4c3)cn2)cc1`: the values for the IC50 in data set [1] and in data set [2] were 570 nM and 18 nM, respectively.

Regarding `O=C(Nc1ccc2cc(CN3CCCC3)cnc2c1)c1ccc(-c2ccccc2)cc1`, the IC50 was 310 nM in data set [1] and 13 nM in data set [2].

For the compound `O=C(Nc1ccc2cc(CN3CCCC3)ccc2c1)c1ccc(-c2ccc(F)cc2)cc1`, the solubility in data set [3] turned out to be 0.11 µg/mL (≈ 0.259 µM). The IC50 turned out to be 120 nM in data set [1], 0.76 nM in data set [2] and 9 nM in data set [4].

Take `Cc1ccc(C2CCN(C(=O)Nc3ccc4cc(CN5CCCC5)cnc4c3)CC2)cc1`: the IC50 in data set [2] is 23 nM.

Regarding `O=C(Nc1ccc2c(c1)OCC(CN1CCCC1)=C2)c1ccc(-c2ccc(F)cc2)cc1`, the solubility in data set [3] was determined as 0.17 µg/mL (≈ 0.397 µM). Also, the IC50 in data set [1] worked out at 3.1 nM; in data set [2] it was 0.91 nM; in data set [4], 10 nM.

`O=C(Nc1ccc2c(c1)CCC(CN1CCCC1)=C2)c1ccc(-c2ccc(F)cc2)cc1`: in data set [3], the solubility was less than 0.03 µg/mL. Further, the IC50 stood at 0.53 nM in data set [1] and 17 nM in data set [4].

Compound `COc1ccc(C2CCN(C(=O)Nc3ccc4cc(CN5CCCC5)cnc4c3)CC2)cc1` had an IC50 in data set [2] of 48 nM.

Take `O=C(Nc1ccc2nc(CN3CCCC3)ccc2c1)c1ccc(-c2ccc(F)cc2)cc1`: the IC50 was determined as 36 nM in data set [1], 2.7 nM in data set [2] and 40 nM in data set [4].

With `Cc1ccc(-c2ccc(C(=O)Nc3ccc4cc(CN5CCCC5)cnc4c3C)cc2)cc1`, the values for the IC50 in data set [1], in data set [2] and in data set [4] were 540 nM, 1 nM and 11 nM, respectively.

Take `O=C(Nc1ccc2cc(CN3CCCC3)cnc2c1)c1ccc(-c2ccccc2)nc1`: the IC50 in data set [2] came to 73 nM.

With `O=C(Nc1ccc2cc(CN3CCCC3)cnc2c1F)c1ccc(-c2ccc(F)cc2)cc1`, the IC50 in data set [1] turned out to be 78 nM; in data set [2] it was 0.92 nM; in data set [4], 2.3 nM.

With `COc1ccc(-c2ccc(C(=O)Nc3ccc4cc(CN5CCCC5)cnc4c3C)cc2)cc1`, the results for the IC50 in data set [1], in data set [2] and in data set [4] were greater than 1000 nM, 0.53 nM and 4.3 nM, respectively.

Turning to `Cc1c(NC(=O)c2ccc(-c3ccc(Cl)cc3)cc2)ccc2cc(CN3CCCC3)cnc12`, the values for the IC50 in data set [1], in data set [2] and in data set [4] were greater than 1000 nM, 0.36 nM and 7.6 nM, respectively.

Turning to `O=C(Nc1ccc2cc(CN3CCCC3)cnc2c1)c1ccc(-c2ccc(Cl)cc2)nc1`, the IC50 in data set [1] came out at 930 nM; in data set [2] it was 4.1 nM; in data set [4] it was 14 nM.

`COc1c(NC(=O)c2ccc(-c3ccc(F)cc3)cc2)ccc2cc(CN3CCCC3)cnc12`: the IC50 in data set [2] was 110 nM.

In general, IC50 refers to the concentration that inhibits the measured activity by half. By solubility is commonly meant the dissolved amount per volume that the medium holds. A high value points to much dissolved substance.
